Values after ≈ are worked out from the molar mass of the structure shown.
Legend:
Assay type in all cases: functional
[1] = system: Campylobacter coli; assay: Antibacterial activity against Campylobacter coli by NCCLS agar doubling dilution method
How it was run: (§1)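 MICs by agar doubling dilution following the NCCLS (CLSI) Campylobacter Working Group procedure, applied to ampicillin- and amoxicillin-resistant isolates from UK chicken flocks (2000–2006). C. jejuni NCTC 11168 and C. coli NCTC 11366 served as control strains. Resistance was called at an ampicillin cutoff of 8 μg/ml. Other agents were judged against Enterobacteriaceae guidelines (BSAC, CLSI).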

[2] = system: Campylobacter jejuni; assay: Antibacterial activity against Campylobacter jejuni by NCCLS agar doubling dilution method; how it was run: as §1
[3] = system: Campylobacter jejuni; assay: Antibacterial activity against bla gene-positive and nitrocefin reaction-positive beta-lactamase harboring Campylobacter jejuni isolate P1093 by NCCLS agar doubling dilution method
How it was run: (§2)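 MICs of β-lactams by agar doubling dilution following the NCCLS (CLSI) Campylobacter Working Group procedure, with C. jejuni NCTC 11168 and C. coli NCTC 11366 as controls. Isolates were from UK poultry flocks. β-Lactamase status was set by Cj0299 PCR (281-bp amplimer) and by a nitrocefin colour change of sonicated lysate within 5 min, or within 30 min on repeat.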

[4] = system: Campylobacter jejuni; assay: Antibacterial activity against bla gene-positive and nitrocefin reaction-positive beta-lactamase harboring Campylobacter jejuni isolate P286 by NCCLS agar doubling dilution method
How it was run: (§3)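 MICs by agar doubling dilution per the NCCLS (now CLSI) Campylobacter Working Group method. Isolates came from UK chicken flocks (feces, ceca or farm environment), 2000–2006. C. jejuni NCTC 11168 and C. coli NCTC 11366 served as control strains. The ampicillin resistance cutoff was 8 μg/ml; BSAC/CLSI Enterobacteriaceae guidelines were used for other agents.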

[5] = system: Campylobacter coli; assay: Antibacterial activity against bla-positive and beta-lactamase-weakly positive Campylobacter coli isolate P1627 by NCCLS agar doubling dilution method; how it was run: as §3
[6] = system: Campylobacter jejuni; assay: Antibacterial activity against bla gene-positive and nitrocefin reaction-positive beta-lactamase harboring Campylobacter jejuni isolate P338 by NCCLS agar doubling dilution method; how it was run: as §3
[7] = system: Campylobacter jejuni; assay: Antibacterial activity against bla gene-positive and nitrocefin reaction-positive beta-lactamase harboring Campylobacter jejuni isolate P285 by NCCLS agar doubling dilution method; how it was run: as §3
[8] = system: Campylobacter coli; assay: Antibacterial activity against bla gene-positive and nitrocefin reaction-positive beta-lactamase harboring Campylobacter coli isolate P1826 by NCCLS agar doubling dilution method; how it was run: as §2
[9] = system: Campylobacter jejuni; assay: Antibacterial activity against bla gene-positive and nitrocefin reaction-positive beta-lactamase harboring Campylobacter jejuni isolate P1730 by NCCLS agar doubling dilution method; how it was run: as §3
[10] = system: Campylobacter jejuni; assay: Antibacterial activity against Campylobacter jejuni isolate P1093 harboring blaOXA-61::cat gene by NCCLS agar doubling dilution method
How it was run: (§4)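 Agar doubling dilution MICs (NCCLS/CLSI Campylobacter Working Group method) against Cj0299-inactivated mutants. Mutants were made by transforming the C. jejuni isolate with pCI and selecting on Mueller-Hinton agar with 10 μg/ml chloramphenicol for 3–5 days. Chromosomal insertion was confirmed by PCR with Cj0299 and cat primers.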

[11] = system: Campylobacter jejuni; assay: Antibacterial activity against Campylobacter jejuni isolate P270 harboring blaOXA-61::cat gene by NCCLS agar doubling dilution method
[12] = system: Campylobacter jejuni; assay: Antibacterial activity against bla gene-positive and nitrocefin reaction-negative beta-lactamase harboring Campylobacter jejuni isolate P1699 by NCCLS agar doubling dilution method; how it was run: as §2
[13] = system: Campylobacter jejuni; assay: Antibacterial activity against bla gene-negative and nitrocefin reaction-negative beta-lactamase harboring Campylobacter jejuni isolate P850 by NCCLS agar doubling dilution method; how it was run: as §2
[14] = system: Campylobacter jejuni; assay: Antibacterial activity against bla gene-positive and nitrocefin reaction-positive beta-lactamase harboring Campylobacter jejuni isolate P1618 by NCCLS agar doubling dilution method; how it was run: as §2
[15] = system: Campylobacter jejuni; assay: Antibacterial activity against bla gene-positive and nitrocefin reaction-negative beta-lactamase harboring Campylobacter jejuni NCTC 11168 by NCCLS agar doubling dilution method; how it was run: as §2
[16] = system: Campylobacter coli; assay: Antibacterial activity against bla gene-positive and nitrocefin reaction-positive beta-lactamase harboring Campylobacter coli isolate P321 by NCCLS agar doubling dilution method; how it was run: as §2
[17] = system: Campylobacter jejuni; assay: Antibacterial activity against bla gene-negative and nitrocefin reaction-negative beta-lactamase harboring Campylobacter jejuni isolate P835 by NCCLS agar doubling dilution method; how it was run: as §2
[18] = system: Campylobacter jejuni; assay: Antibacterial activity against bla gene-positive and nitrocefin reaction-negative beta-lactamase harboring Campylobacter jejuni isolate P1698 by NCCLS agar doubling dilution method; how it was run: as §2
[19] = system: Campylobacter jejuni; assay: Antibacterial activity against bla gene-positive and nitrocefin reaction-positive beta-lactamase harboring Campylobacter jejuni isolate P1650 by NCCLS agar doubling dilution method; how it was run: as §2
[20] = system: Campylobacter jejuni; assay: Antibacterial activity against bla gene-positive and nitrocefin reaction-positive beta-lactamase harboring Campylobacter jejuni isolate P305 by NCCLS agar doubling dilution method; how it was run: as §3
[21] = system: Campylobacter jejuni; assay: Antibacterial activity against bla gene-positive and nitrocefin reaction-positive beta-lactamase harboring Campylobacter jejuni isolate P790 by NCCLS agar doubling dilution method; how it was run: as §3
[22] = system: Campylobacter jejuni; assay: Antibacterial activity against bla gene-negative and nitrocefin reaction-negative beta-lactamase harboring Campylobacter jejuni isolate P1962 by NCCLS agar doubling dilution method; how it was run: as §2
[23] = system: Campylobacter jejuni; assay: Antibacterial activity against bla gene-negative and nitrocefin reaction-positive beta-lactamase harboring Campylobacter jejuni isolate P843 by NCCLS agar doubling dilution method; how it was run: as §2
[24] = system: Campylobacter jejuni; assay: Antibacterial activity against bla gene-negative and nitrocefin reaction-positive beta-lactamase harboring Campylobacter jejuni isolate P854 by NCCLS agar doubling dilution method; how it was run: as §2
[25] = system: Campylobacter jejuni; assay: Antibacterial activity against Campylobacter jejuni isolate P338 harboring blaOXA-61::cat gene by NCCLS agar doubling dilution method; how it was run: as §4
[26] = system: Campylobacter jejuni; assay: Antibacterial activity against bla gene-positive and nitrocefin reaction-positive beta-lactamase harboring Campylobacter jejuni isolate P316 by NCCLS agar doubling dilution method; how it was run: as §3

| SMILES | MIC50 [1] [µg/mL] | MIC90 [1] [µg/mL] | MIC50 [2] [µg/mL] | MIC90 [2] [µg/mL] | MIC [3] [µg/mL] | MIC [4] [µg/mL] | MIC [5] [µg/mL] | MIC [6] [µg/mL] | MIC [7] [µg/mL] | MIC [9] [µg/mL] | MIC [10] [µg/mL] | MIC [11] [µg/mL] | MIC [12] [µg/mL] | MIC [13] [µg/mL] | MIC [14] [µg/mL] | MIC [15] [µg/mL] | MIC [16] [µg/mL] | MIC [17] [µg/mL] | MIC [18] [µg/mL] | MIC [19] [µg/mL] | further results |
| --- | --- | --- | --- | --- | --- | --- | --- | --- | --- | --- | --- | --- | --- | --- | --- | --- | --- | --- | --- | --- | --- |
| CC(=O)OCC1=C(C(=O)O)N2C(=O)[C@@H](NC(=O)Cc3cccs3)[C@H]2SC1 [CEPHALOTHIN] | 256 (≈ 646 µM) | > 256 | > 256 | > 256 | – | – | – | – | – | – | – | – | – | – | – | – | – | – | – | – | – |
| Cc1onc(-c2ccccc2Cl)c1C(=O)N[C@@H]1C(=O)N2[C@@H]1SC(C)(C)[C@@H]2C(=O)O [CLOXACILLIN] | 256 (≈ 587 µM) | > 256 | 256 (≈ 587 µM) | > 256 | 512 (≈ 1170 µM) | 256 (≈ 587 µM) | 256 (≈ 587 µM) | 128 (≈ 294 µM) | 256 (≈ 587 µM) | 256 (≈ 587 µM) | 256 (≈ 587 µM) | 128 (≈ 294 µM) | 256 (≈ 587 µM) | 256 (≈ 587 µM) | 128 (≈ 294 µM) | 128 (≈ 294 µM) | 256 (≈ 587 µM) | 256 (≈ 587 µM) | 128 (≈ 294 µM) | 256 (≈ 587 µM) | MIC [8]: 256 µg/mL (≈ 587 µM); MIC [1]: 256 µg/mL (≈ 587 µM); MIC [20]: 256 µg/mL (≈ 587 µM); MIC [21]: > 256 µg/mL; MIC [22]: 256 µg/mL (≈ 587 µM); MIC [23]: > 256 µg/mL; MIC [24]: 256 µg/mL (≈ 587 µM); MIC [25]: 128 µg/mL (≈ 294 µM); MIC [26]: 256 µg/mL (≈ 587 µM) |
| CC1(C)S[C@@H]2[C@H](NC(=O)[C@H](C(=O)O)c3ccsc3)C(=O)N2[C@H]1C(=O)O [TICARCILLIN] | 64 (≈ 166 µM) | 128 (≈ 333 µM) | 64 (≈ 166 µM) | 128 (≈ 333 µM) | 32 (≈ 83.2 µM) | 64 (≈ 166 µM) | 64 (≈ 166 µM) | 64 (≈ 166 µM) | 64 (≈ 166 µM) | 32 (≈ 83.2 µM) | 8 (≈ 20.8 µM) | 2 (≈ 5.2 µM) | 128 (≈ 333 µM) | 128 (≈ 333 µM) | 64 (≈ 166 µM) | 2 (≈ 5.2 µM) | 64 (≈ 166 µM) | 4 (≈ 10.4 µM) | 64 (≈ 166 µM) | 64 (≈ 166 µM) | MIC [20]: 128 µg/mL (≈ 333 µM); MIC [21]: 128 µg/mL (≈ 333 µM); MIC [22]: < 4 µg/mL; MIC [23]: 128 µg/mL (≈ 333 µM); MIC [24]: 128 µg/mL (≈ 333 µM); MIC [25]: 4 µg/mL (≈ 10.4 µM); MIC [26]: 64 µg/mL (≈ 166 µM) |

Reference: ChEMBL document CHEMBL1649560, “Beta-lactamase-mediated beta-lactam resistance in Campylobacter species: prevalence of Cj0299 (bla OXA-61) and evidence for a novel beta-Lactamase in C. jejuni” (2009)
